Screens as filed in PubChem.
CDK5 p35 inh: blocks human CDK5/p35 kinase activity. Recombinant CDK5/p35, ADP-Glo luminescence, 60 min. inhibition, % at 10 µM. 330,000 tested, 0.01% active. AID 488839;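 active = highest replicate inhibition of at least 50% and at least 75% of replicates reaching 50%; inconclusive = only one of the two criteria met; inactive = both criteria failed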;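 also: plate controls were DMSO neutral control for no effect and GW8510 at 10 µM for full effect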
GSK3A inh: blocks human GSK-3 alpha kinase. P49840. ADP-Glo luminescence, 60 min. inhibition, % at 10 µM. 320,000 tested, 0.1% active. AID 2650;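 active = more than half of replicates show inhibition above 20%; inconclusive = some but at most half of replicates above 20% inhibition; inactive = no replicate shows inhibition above 20%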;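 also: GST-tagged GSK-3 alpha with peptide substrate and 25 µM ATP; 0% = DMSO neutral wells and 100% = GW8510 positive control wells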
SR-BI DiI inh: mouse SR-BI HDL lipid transfer inhibition; ldlA[mSR-BI] CHO cells, DiI-HDL uptake fluorescence, 3 h; inhibition, % at 12.5 µM; 320,000 tested, 0.96% active; AID 488896; Q61009;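 active = mean replicate inhibition of at least 70% and a set share of replicates each scoring 70 or more; inconclusive = meets just one of the two criteria; inactive = fails both criteria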;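 also: 0% = median of neutral control wells and 100% = median of positive control wells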
Target sequence (Q61009 whole entry, looked up): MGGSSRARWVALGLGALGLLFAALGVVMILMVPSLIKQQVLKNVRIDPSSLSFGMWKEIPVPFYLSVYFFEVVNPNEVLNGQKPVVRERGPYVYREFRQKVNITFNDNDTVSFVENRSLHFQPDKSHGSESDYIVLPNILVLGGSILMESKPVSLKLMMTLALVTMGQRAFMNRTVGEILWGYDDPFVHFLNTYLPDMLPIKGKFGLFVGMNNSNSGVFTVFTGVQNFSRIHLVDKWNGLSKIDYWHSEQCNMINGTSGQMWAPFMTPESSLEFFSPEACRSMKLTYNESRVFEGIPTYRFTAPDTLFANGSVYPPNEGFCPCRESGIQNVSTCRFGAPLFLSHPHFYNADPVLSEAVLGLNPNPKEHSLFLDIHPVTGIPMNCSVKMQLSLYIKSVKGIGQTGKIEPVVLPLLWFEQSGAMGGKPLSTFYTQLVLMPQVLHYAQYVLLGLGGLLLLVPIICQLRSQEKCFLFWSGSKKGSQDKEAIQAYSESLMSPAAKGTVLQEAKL
SR-BI uptake up: activators of SR-BI mediated HDL lipid uptake; CHO ldlA[mSR-BI] cells, DiI-HDL uptake fluorescence, 3 h; 100 = double the neutral-control signal; activation, % at 12.5 µM; 320,000 tested, 0.096% active;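 active = mean replicate activation of at least 60% and every replicate at or above 60%; inconclusive = mean or all-replicate condition met, but not both; inactive = mean below 60% and not all replicates reaching 60%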;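 also: 0% = median plate neutral-control signal and 100% = twice that signal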
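Material: SR-BI-overexpressing, LDLR-lacking CHO cells | Dosing: Single compound concentration, delivered by pin transfer | Probe or stimulus: Labelled HDL, 10 µg/mL | Signal: Bottom-read cell fluorescence after medium removal, ex 550/em 595 nm | Schedule: 3 h, 37 °C | Evaluation: HDL uptake via cellular fluorescence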
GSK3B inh: inhibitors of human GSK3beta kinase. 300,000 tested, 0.038% active. P49841. activity score (negative = inhibition), % at 10 µM. GST-GSK3beta kinase, ADP-Glo luminescence, 60 min; stronger effect = lower value;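 active = more than half of replicate wells score below -50%, meaning over 50% inhibition versus plate controls; inconclusive = some replicates but at most half score below -50%; inactive = no replicate scores below -50%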;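 also: 0% = median DMSO wells and -100% = median GW8510 positive control wells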
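Assay system: GST-tagged human GSK3beta kinase, cell-free; Input: 1.6 ng GSK3beta; Medium: Tris/MgCl2 kinase buffer; Timing: 60 min enzyme reaction, room temperature; Signal: ADP-Glo luminescence quantifying ADP generated by kinase; Evaluation: score relative to plate controls; Benchmarks: DMSO neutral wells and GW8510 at 20 µM as positive.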
The depositor's hits bear a star; u = inconclusive; x = no result shown. An excerpt weighted towards active compounds, which were near 1.1% of everything screened.

SMILES	CDK5 p35 inh	GSK3A inh	SR-BI DiI inh	SR-BI uptake up	GSK3B inh
COc1cc(/C=N/Nc2nc(Nc3ccccc3)nc(N3CCOCC3)n2)ccc1OC(=O)c1ccco1	0	x	73*	-73	-1
COc1ccccc1NC(=O)c1ccc(NC(=O)c2cc3c(s2)CCC3)cc1	0	0	73*	-73	-5
CC(C)C[C@H](NC(=O)c1nc[nH]c1C(=O)N1CCN(C(=O)OC(C)(C)C)CC1)C(=O)OCc1ccccc1	-3	5	-21	21	-3
Cc1ccc(N=C2NC(=O)/C(=C/c3cn(C)c4ccccc34)S2)cc1C	0	-2	81*	-81	x
CC(C#N)(NC(=O)CN1CCN(S(=O)(=O)c2ccccc2Cl)CC1)C1CC1 (configuration not stated)	-1	1	3	-3	x
C/C(=N\NC(=O)c1ccn(C)n1)c1ccc(NC(=O)C2CCCC2)cc1	0	-1	33	-33	3
Cc1cc(C(=O)COC(=O)c2ccc(NC(=O)CC#N)cc2)c(C)n1C1CC1	2	x	79*	-79	x
Cn1c(=O)[nH]c(=O)c2c1nc(N1CCCCC1)n2CCSc1ncccn1	-1	0	-7	7	4
Cc1nn(-c2ccc(F)cc2)c(C)c1CN1CCN(CCC(C)C)C(CCO)C1 (configuration not stated)	-7	0	x	x	2
OCC[C@@H]1C[C@@H](O)[C@H](O)[C@@]2(CCCc3ccccc3O2)O1	-1	6	-17	17	2
COc1ccc(-c2cc(-c3ccc(OC)cc3)c(C#N)c(SC)n2)cc1	3	-16	80*	-80	-9
Cc1cc(Br)c(OCc2ccc(C(=O)N/N=C/c3ccc[nH]3)cc2)c(Br)c1	0	-6	91*	-91	x
Cc1nc(N2CCCCC2C)c2c(C)c(C(=O)Nc3cccc(C(F)(F)F)c3)sc2n1 (configuration not stated)	1	-2	74*	-74	1
CCOC(=O)/C=C/c1ccc2c(c1)S(=O)(=O)N(c1cccc(OC)c1)[C@H]2CC(=O)OCC	0	1	83*	-83	-1
COC(=O)c1[nH]c2c(c1C)C(=O)CC(c1cc(OC)ccc1OC)C2 (configuration not stated)	0	-1	20	-20	-1
O=C(Nc1ccccc1-c1nnn(CC(=O)N2CCc3ccccc3C2)n1)C1CCC1	-1	6	55	-55	4
COc1ccc([C@H]2CC(=O)C=C(c3ccc(Cl)c(C(F)(F)F)c3)C2)cc1	-3	-1	17	-17	x
COc1ccc(C(=O)N/C(=C/c2cccs2)C(=O)NN)cc1OC	-1	-2	75*	-75	1
COc1cc(C2C(C#N)=C(N)Oc3n[nH]c(-c4cccnc4)c32)ccc1OCC(N)=O (configuration not stated)	-2	4	x	x	-18
Cc1ccc(C(=O)Cn2nnc(-c3cccs3)n2)cc1	0	-1	x	x	2
O=C(N/N=C/c1c[nH]c2ccccc12)c1cc(-c2ccc3ccccc3c2)n[nH]1	2	2	73*	-73	3
C/C(=N\NC(N)=S)C1C2C3CC4C5CC(C42)C1C53 (configuration not stated)	2	-1	83*	-83	0
COc1ccc(OC)c(Nc2nc(-c3cccc([N+](=O)[O-])c3)nc3ccccc23)c1	0	2	38	-38	-3
O=C(Nc1ccc(N2CCCC2)cc1)c1cccc(-c2cc3ccccc3oc2=O)c1	-1	0	90*	-90	1
COc1ccccc1-n1c(SCC(=O)NCc2ccc3c(c2)OCO3)nc2cc([N+](=O)[O-])ccc21	-1	0	11	-11	-2
SMILES	CDK5 p35 inh	GSK3A inh	SR-BI DiI inh	SR-BI uptake up	GSK3B inh
COc1ccc(/C=N/NC(=O)c2ccc(COc3ccccc3Cl)o2)c(OC)c1C	1	-3	76*	-76	0
CC(=O)Nc1ccc(C(=O)N/N=C/c2cc(Br)cc(Br)c2O)cc1	0	0	135*	-135	2
COc1ccc(Br)cc1CN1CCN(C(=O)c2cccc(F)c2)CC1	2	-3	14	-14	1
O=C(CCl)N(c1ccccc1)C1CCCCC1	-2	1	-12	12	1
COc1cccc(C(=O)/C=C/Nc2cc(C)ccc2O)c1	-3	0	92*	-92	-4
Fc1ccc(Nc2nc(-c3ccncc3)nc3ccccc23)cc1	0	1	78*	-78	-3
COc1cccc(-c2nn(C)c3sc(C(=O)Nc4ccc5c(c4)OCCO5)cc23)c1	1	0	86*	-86	2
CC(=O)c1c(C)[nH]c(C(=O)Nc2cccc(S(=O)(=O)N(C)c3ccccc3)c2)c1C	0	-2	80*	-80	0
CCOC(=O)Nc1ccc2c(c1)C(=NNC(N)=S)c1ccccc1-2	1	x	83*	-83	x
CCN(CC)S(=O)(=O)c1cc(NC(=O)NCCCl)ccc1C	2	11	x	x	1
CCN(CC(=O)NCc1ccc(Cl)cc1)C(=O)c1ccc(C#N)cc1	0	-2	-6	6	-3
CCC(=O)N(CC)c1nc(-c2ccc(OC)cc2)cs1	1	x	87*	-87	0
O=C(CSc1nnc2ccccn12)NNC(=O)c1ccc(F)cc1	-1	4	-13	13	2
COc1ccccc1S(=O)(=O)N1CCN(S(=O)(=O)c2ccccc2C#N)CC1	-6	-1	-11	11	-1
COc1ccc(Cl)cc1C(=O)Nc1ccc(NC(=O)c2ccco2)cc1	-1	-2	82*	-82	-2
Cc1cc(=O)oc2cc(OCC(=O)Nc3ccc(S(=O)(=O)N(C)C)cc3)ccc12	-2	0	2	-2	2
COc1ccc(NC(=O)C(CC(C)C)NC(=O)C2CCC(C)CC2)c(OC)c1 (configuration not stated)	0	-3	72*	-72	1
CCOc1ccc(NC(=O)NNC(=O)c2cc3ccccc3cc2O)cc1	1	-2	81*	-81	2
COc1ccc(C(=O)NC2CC2)cc1OC1CCN(Cc2ccc(F)cc2F)CC1	-5	0	2	-2	3
CCOC(=O)/C(=C/C=C1\Sc2cc(OCC)c(OCC)cc2N1CC)C(C)=O	1	4	78*	-78	3
COc1ccc(CCNC(=O)c2cccc([N+](=O)[O-])c2)cc1OC	1	-2	18	-18	1
COc1ccc(O)c(/C=N/Nc2nc(Nc3ccccc3)nc(-n3nc(C)cc3C)n2)c1	0	-5	22	-22	-3
COc1cccc(OC)c1C(=O)Nc1ccc2c(c1)N(S(=O)(=O)c1cccs1)CCC2	-4	-2	77*	-77	3
COc1cc(C(=S)N2CCN(c3ccccc3Cl)CC2)cc(O)c1O	-9	1	-3	3	-2
COc1ccc(-n2cc(C(=O)Nc3cc([N+](=O)[O-])ccc3OC)c3ccccc3c2=O)cc1	-3	2	x	x	1
COc1ccc(/C=N/Nc2nc(-c3cccc(S(=O)(=O)N4CCCC4)c3)cs2)cc1OC	-2	x	-59	59	0
